# Bioassay records deposited in PubChem by Broad Institute.
# DYRK1A inh: inhibitors of rat Dyrk1A kinase; Q63470; ADP-Glo luminescence, NFATc1 peptide; inhibition, % at 12.5 µM; hit rate 0.43% among 310,000; in the data active means inhibition above about 50%;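 further: plate controls were vehicle with enzyme for no effect and no enzyme for full effect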
# CAL PDZ FP-1: inhibitors of human CAL PDZ peptide binding; purified CAL PDZ, TMR-peptide fluorescence polarization, 1 h; Q9HD26; hit rate 0.02% among 330,000; inhibition, % at 20 µM;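 active means highest replicate inhibition of at least 40%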;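 further: plate controls were DMSO neutral control wells for no effect and unlabeled competitor peptide control wells for full effect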
#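 System: tagged CAL PDZ domain. Schedule: 1 h room-temperature incubation prior to read. Signal: fluorescence polarization (mP). Measure: percent inhibition from loss of millipolarization.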
# Rtt109 Vps75: blocks Candida albicans Rtt109/Vps75 acetyltransferase activity; inhibition, % at 34.9 µM; AID 540336; purified Rtt109/Vps75, ThioGlo CoA-SH fluorescence, 4 h; hit rate 0.16% among 330,000; Q5AAJ8;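 active means inhibition of at least 50% in every replicate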
# Target sequence (Q5AAJ8 whole entry, looked up): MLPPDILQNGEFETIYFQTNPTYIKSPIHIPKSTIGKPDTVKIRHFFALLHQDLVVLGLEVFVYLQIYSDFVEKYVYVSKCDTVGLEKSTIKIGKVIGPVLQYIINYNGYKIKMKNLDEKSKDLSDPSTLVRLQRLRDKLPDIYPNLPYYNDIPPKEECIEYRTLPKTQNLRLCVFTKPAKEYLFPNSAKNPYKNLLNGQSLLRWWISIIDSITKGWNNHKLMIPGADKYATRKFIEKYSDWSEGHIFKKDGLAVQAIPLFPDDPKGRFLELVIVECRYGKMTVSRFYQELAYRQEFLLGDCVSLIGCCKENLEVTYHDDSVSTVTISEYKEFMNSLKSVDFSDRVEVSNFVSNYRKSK
# CAL PDZ FP-2: blocks peptide binding to the human CAL PDZ domain. Q9HD26. purified CAL PDZ, TMR-peptide fluorescence polarization, 1 h. inhibition, % at 24.9 µM. hit rate 0.92% among 300,000. AID 602252;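 active means mean inhibition of at least 30% with at least half of replicates also reaching 30%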;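 further: 0% = DMSO neutral control and 100% = excess unlabeled competitor peptide PRC23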
# ALR H2O2 inh: inhibitors of human sulfhydryl oxidase ALR; hit rate 3.8% among 290,000; AID 485317; inhibition, % (test concentration not listed); P55789; purified ALR, DTT oxidation, H2O2 HRP-luminol luminescence;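 active means mean replicate inhibition above about 79%, with every replicate also reaching it, limit read from the data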
# Target sequence (P55789 whole entry, looked up): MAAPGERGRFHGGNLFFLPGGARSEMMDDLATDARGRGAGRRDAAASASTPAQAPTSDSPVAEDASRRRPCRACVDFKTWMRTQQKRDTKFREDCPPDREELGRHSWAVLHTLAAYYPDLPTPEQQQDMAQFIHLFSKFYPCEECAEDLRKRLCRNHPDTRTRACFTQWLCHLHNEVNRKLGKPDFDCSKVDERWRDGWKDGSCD
# Starred values were filed as active, the others as inactive; · = no result shown. This is a sample that favours compounds with a hit; in the whole collection about 4.3% have one here.
SMILES,DYRK1A inh,CAL PDZ FP-1,Rtt109 Vps75,CAL PDZ FP-2,ALR H2O2 inh
COc1ccc(-c2cc3ccc(O)cc3oc2=O)cc1OC,2.3,-2.8,-3.9,-4.9,98.6*
Nc1ccc(CCc2nc3ccccc3o2)cc1,1.0,-2.3,-3.5,-0.3,91.5*
O=C(CCN1CCOCC1)NNC(=O)c1ccc([N+](=O)[O-])cc1[N+](=O)[O-],-2.7,0.8,-5.6,·,-42.8
N#C/C(=C\c1ccc(N2CCOCC2)o1)C(=O)NCC1CCCO1 (centres undefined),-2.4,-2.7,6.7,-1.5,86.3*
O=C(O)c1ccccc1C(=O)Nc1ccc(Oc2ccc3ccccc3c2)cc1,-0.7,0.2,4.5,-2.6,99.0*
Cc1ccccc1NCC(=O)N/N=C\c1ccc2c(c1)OCO2,4.2,-0.4,0.7,3.2,93.7*
Cc1ccc2nc(-c3ccco3)c(Nc3ccccc3)n2c1,1.7,0.2,2.6,-2.0,27.4
COc1cc(OC)cc(N2C(=O)CC(N3CCC(C(=O)N4CCCCC4)CC3)C2=O)c1 (centres undefined),-4.0,0.3,-2.4,-6.7,-18.2
CC(C)=N/N=c1\scc(C)n1Cc1ccco1,0.2,-1.6,-4.5,1.4,48.8
COC(=O)CSc1nnc(Cc2ccccc2)n1-c1ccc(C)cc1,-5.7,-2.0,2.3,-1.1,-1.7
CCSc1ccc2c(c1)N(CCCN1CCN(C)CC1)c1ccccc1S2,13.9,1.4,17.8,0.3,96.7*
O=C(N/N=C/c1coc2ccccc2c1=O)c1cc(O)cc(O)c1,13.9,-1.7,·,5.2,·
CC1=NN(C(N)=S)C(=O)C1N=Nc1ccc([N+](=O)[O-])cc1 (centres undefined),3.4,-0.6,-0.2,-5.6,79.1*
Cc1cc(NC(=O)c2cccs2)n(-c2ccccc2)n1,2.4,-0.8,-14.7,·,86.2*
O=C(O)C1C(c2ccccc2)C(C(=O)N2CCOCC2)C1c1ccccc1 (centres undefined),-3.3,-2.1,·,-0.3,-0.3
CN(CCO)CC(O)CN(c1ccccc1)c1ccccc1 (centres undefined),0.7,1.5,-3.1,-0.3,98.7*
Cc1ccc(C)c(S(=O)(=O)Nc2cc(SCC(=O)O)c(O)c3ccccc23)c1,5.0,45.2*,-39.8,17.3,56.4
COc1ccc(-c2nc(CS(=O)CC(=O)NC3CCC(C)CC3)c(C)o2)cc1OC (centres undefined),0.2,-1.6,16.0,·,99.5*
Cc1ccccc1-c1nnc(SCC(=O)Nc2ccc3c(c2)OCCO3)n1N,-1.0,-0.1,7.1,-3.8,98.1*
Cc1cc(C(=O)NP(=O)(N2CCOCC2)N2CCOCC2)c(C)n1-c1ccc(Br)cc1,-1.2,-0.7,-5.9,-4.6,0.9
Cc1cc(C)c2sc(N(CCN(C)C)C(=O)c3cc(Cl)sc3Cl)nc2c1,-3.8,-3.7,-2.0,-4.7,-2.1
CCOC(=O)Cn1c(=S)[nH]c2c(oc3ccc(Cl)cc32)c1=O,3.5,-0.9,-5.7,-0.5,95.8*
O=C(c1cc2cc(Br)ccc2s1)N1CCOCC1,·,0.4,2.3,-4.4,-0.7
CCOc1ccc(-c2nc(CSCC(=O)NCC3CCCO3)c(C)o2)cc1 (centres undefined),·,-1.8,-6.1,-4.4,99.5*
CCN(Cc1ccncc1)C(=O)c1cc(Br)cc(Br)c1O,1.1,-0.3,-0.4,·,94.1*
SMILES,DYRK1A inh,CAL PDZ FP-1,Rtt109 Vps75,CAL PDZ FP-2,ALR H2O2 inh
C=CCn1c(SCC(=O)Nc2cc(C)on2)nnc1-c1ccccc1F,·,-0.2,6.9,·,1.5
O=C(CSc1nncc2ccccc12)Nc1ccccc1,5.3,-1.3,-0.4,·,99.5*
COc1ccc(N=c2scc(C)n2CCCN2CCCC2=O)cc1,-1.8,-1.4,-0.3,-1.9,99.7*
Cc1cc(C)c(C)c(S(=O)(=O)NCC(=O)NCC2CCCCC2)c1C,2.8,-0.1,8.3,·,2.3
CC(=O)Nc1nc(-c2ccc3c(c2)CCO3)cs1,23.1,-1.3,5.4,2.1,-9.8
COc1cc(C2C(C#N)=C(N)Oc3n[nH]c(-c4cccs4)c32)cc(OC)c1O (centres undefined),·,13.3,10.9,-5.2,89.4*
Cc1cc(=O)[nH]c(SCc2ccccc2)n1,-3.1,0.1,6.7,-3.8,0.4
Cc1cccc(NC(=S)N2CCN(C(=O)C3CCCO3)CC2)c1 (centres undefined),-0.3,-1.5,-12.4,66.9*,0.5
Cc1cc(C(=O)OCC(=O)NCc2ccco2)c(C)o1,8.6,-1.6,23.4,-0.7,·
O=C(c1cccc(F)c1)N1CCC(c2nc3ccccc3s2)CC1,0.0,-2.7,0.1,-1.8,99.6*
FC(F)(F)c1cccc(Cc2noc(CN3CCCC(OCc4ccccn4)C3)n2)c1 (centres undefined),6.5,-0.2,0.5,2.0,·
Cc1occc1-c1nnc(SCC(=O)c2ccc(F)cc2)o1,-7.1,-0.5,0.2,8.1,96.6*
CCN1C(=O)CSC1=Nc1ccccc1Cl,16.1,-0.2,2.5,·,-9.4
COc1cc(/C=C2\CCCc3c2nc2ccccc2c3C(=O)O)cc(Br)c1O,-0.2,-2.8,-3.8,6.3,96.6*
COc1cccc(CCNC(=O)c2ccc(OC)c(OC3CCN(C(C)C)CC3)c2)c1,-1.2,-1.2,-2.0,1.8,2.5
Cc1csc(SCC(=O)NC(=O)NCCC(C)C)n1,-4.1,-0.1,-7.8,·,-2.7
O=C(CSc1nnc(CNC(=O)c2cccs2)o1)Nc1ccc(Cl)cc1,-2.4,-0.3,1.7,5.1,-17.7
Cc1ccc(NC(=O)N2C3CCCC2CC(NC(=O)C(C)(C)C)C3)cc1 (centres undefined),·,-0.8,1.4,-2.7,-10.8
O=S1(=O)c2cccc3cccc(c23)N1Cc1nnc(-c2ccccc2Br)o1,12.2,-2.7,4.8,-2.7,-8.1
Cc1ccc(S(=O)(=O)c2nc(NN(C)C)sc2Cl)cc1,5.3,8.9,7.4,120.5*,97.1*
O=C(CCn1cnc2ccccc21)N/N=C/c1ccc(O)cc1,14.9,-1.7,·,0.5,99.3*
CCCC(C)NC(=O)CSc1nnc(-c2c[nH]c3ccccc23)o1 (centres undefined),·,-2.4,2.2,46.4*,-3.4
Cc1oc(-c2ccc(Cl)cc2)nc1CS(=O)CC(=O)NCc1ccccc1 (centres undefined),-4.1,-2.3,-3.7,2.7,98.8*
CCN(CCNC(=O)CN(C)S(=O)(=O)c1cccc2nsnc12)c1ccccc1,-5.7,-3.4,1.1,-1.3,98.4*
O=C(c1cn2ccccc2n1)N1CCCC(Nc2ccc(F)c(F)c2)C1 (centres undefined),-3.3,-0.2,11.8,-3.1,1.8
SMILES,DYRK1A inh,CAL PDZ FP-1,Rtt109 Vps75,CAL PDZ FP-2,ALR H2O2 inh
NC(=S)N/N=C/c1c[nH]c2ccc(OCc3ccccc3)cc12,10.9,-0.1,0.9,-5.3,98.9*
CCN(Cc1ccc(OC)c(F)c1)C(=O)CCl,-3.5,-0.3,-5.4,-5.1,96.6*
O=C(CSc1ccc(Cl)cc1)OCC(=O)N1CCN(c2ccccc2)CC1,1.6,-4.5,-3.5,-4.4,·
COc1ccc(NC(=S)Nc2ncccc2C)c(OC)c1,-3.3,-0.5,3.5,-1.0,99.0*
COc1ccc(OC(=O)COc2ccc(C)cc2)cc1,6.6,-0.8,4.2,-4.5,6.1
COC(=O)c1sc(-c2ccc(Cl)cc2)cc1NC(=O)COCC(=O)O,·,-3.6,1.3,47.9*,48.7
CCOC(=O)N1CCC(Nc2c(NCCN3CCN(Cc4ccccc4)CC3)c(=O)c2=O)CC1,-6.9,-6.0,4.3,2.8,2.2
COc1ccc(NC2CCCN(C(=O)CCN3Cc4ccccc4C3=O)C2)cc1 (centres undefined),0.0,-2.4,1.2,-2.3,99.0*
